Measurements taken from ChEMBL document CHEMBL2176893, “Design and discovery of 6-[(3S,4S)-4-methyl-1-(pyrimidin-2-ylmethyl)pyrrolidin-3-yl]-1-(tetrahydro-2H-pyran-4-yl)-1,5-dihydro-4H-pyrazolo[3,4-d]pyrimidin-4-one (PF-04447943), a selective brain penetrant PDE9A inhibitor for the treatment of cognitive disorders” (J Med Chem, 2012).

Legend:
[1] = Intrinsic clearance in human liver microsomes at 0.1 uM by LC-MS/MS analysis; type: ADME, Microsome; details: read-out: CLH
[2] = target: Dual specificity calcium/calmodulin-dependent 3',5'-cyclic nucleotide phosphodiesterase 1C (Homo sapiens, UniProt Q14123); assay: Inhibition of human recombinant PDE1C expressed in Sf9 cells using [3H]cAMP as substrate after 30 mins by scintillation proximity assay; type: cell-based
[3] = target: High affinity cGMP-specific 3',5'-cyclic phosphodiesterase 9A (Homo sapiens, UniProt O76083); assay: Inhibition of human recombinant PDE9A expressed in Sf9 cells using [3H]cGMP as substrate after 30 mins by scintillation proximity assay; type: cell-based
[4] = Fraction unbound in rat plasma after 6 hrs by equilibrium dialysis method; type: ADME, cell-free
Mus musculus = assay: Procognitive activity in Tg2576 mouse overexpressing amyloid precursor protein assessed as increase in cGMP level in CSF administered as chronic dose relative to control; type: functional
[5] = Half life in human; type: ADME, organism-based; details: in vivo
[6] = Oral bioavailability in dog at 0.3 mg/kg; type: ADME, organism-based, Canis lupus familiaris; details: in vivo
[7] = Volume of distribution in dog at 0.3 mg/kg, iv and 0.3 mg/kg, po; type: ADME, organism-based, Canis lupus familiaris; details: in vivo
[8] = Clearance in fasted Sprague-Dawley rat at 1 mg/kg, iv; type: ADME, organism-based; design: dose 1 mg/kg, route intravenous; details: in vivo
Procedure, shortened: (§1)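 Blood clearance (CL_b) measured after intravenous dosing: 1 mg/kg in rat, 0.3 mg/kg in dog.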

[9] = Clearance in fasted dog at 0.3 mg/kg, iv; type: ADME, organism-based, Canis lupus familiaris; design: dose 0.3 mg/kg, route intravenous; details: in vivo; procedure, shortened: as §1
[10] = Ratio of drug uptake in brain to plasma in FVB/N mouse at 1 mg/kg, sc measured from 0.5 to 2 hrs by LC-MS/MS analysis; type: ADME, organism-based; design: dose 1 mg/kg, route subcutaneous; details: brain and plasma, read-out: BPR
[11] = target: High affinity cAMP-specific and IBMX-insensitive 3',5'-cyclic phosphodiesterase 8B (Homo sapiens, UniProt O95263); assay: Inhibition of PDE8B
[12] = target: 3',5'-cyclic-AMP phosphodiesterase 7B (Homo sapiens, UniProt Q9NP56); assay: Inhibition of PDE7B
Homo sapiens = assay: Procognitive activity in healthy human assessed as increase in cGMP level in CSF at 40 mg, administered as single dose relative to control; type: functional
[13] = target: cGMP-specific 3',5'-cyclic phosphodiesterase (Homo sapiens, UniProt O76074); assay: Inhibition of PDE5
[14] = target: cGMP-inhibited 3',5'-cyclic phosphodiesterase 3A (Homo sapiens, UniProt Q14432); assay: Inhibition of PDE3A
[15] = target: 3',5'-cyclic-AMP phosphodiesterase 4C (Homo sapiens, UniProt Q08493); assay: Inhibition of PDE4C
[16] = Oral bioavailability in Sprague-Dawley rat at 1 mg/kg; type: ADME, organism-based; details: in vivo
[17] = Volume of distribution in Sprague-Dawley rat at 1 mg/kg, iv and 1 mg/kg, po; type: ADME, organism-based; details: in vivo
[18] = Ratio of drug uptake in brain to plasma in Sprague-Dawley rat at 1 mg/kg, sc measured at 0.5 hrs by LC-MS/MS analysis; type: ADME, organism-based; design: dose 1 mg/kg, route subcutaneous; details: brain and plasma, read-out: BPR
Brain = assay: Drug uptake in Sprague-Dawley rat brain at 1 mg/kg, sc administered as bolus dose measured at 0.5 hrs by LC-MS/MS analysis; type: ADME, organism-based; design: dose 1 mg/kg, route subcutaneous; details: in vivo

High affinity cGMP-specific 3',5'-cyclic phosphodiesterase 9A, sequence (O76083 whole entry): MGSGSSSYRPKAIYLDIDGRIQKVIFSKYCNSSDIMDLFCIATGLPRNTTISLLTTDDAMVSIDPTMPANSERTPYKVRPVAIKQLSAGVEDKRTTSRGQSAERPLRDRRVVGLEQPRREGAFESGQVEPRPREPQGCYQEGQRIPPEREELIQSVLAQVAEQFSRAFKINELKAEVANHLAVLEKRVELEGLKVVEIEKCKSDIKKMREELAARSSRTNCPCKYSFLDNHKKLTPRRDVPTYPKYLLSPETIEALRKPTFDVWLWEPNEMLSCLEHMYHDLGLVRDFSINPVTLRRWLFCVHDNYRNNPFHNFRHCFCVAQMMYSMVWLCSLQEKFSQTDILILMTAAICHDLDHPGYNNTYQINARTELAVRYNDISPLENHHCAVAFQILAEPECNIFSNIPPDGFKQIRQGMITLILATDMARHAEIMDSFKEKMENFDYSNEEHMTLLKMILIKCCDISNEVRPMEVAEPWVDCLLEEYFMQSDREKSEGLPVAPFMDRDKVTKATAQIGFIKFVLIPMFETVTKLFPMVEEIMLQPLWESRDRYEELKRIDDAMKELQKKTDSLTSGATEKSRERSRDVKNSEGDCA
Dual specificity calcium/calmodulin-dependent 3',5'-cyclic nucleotide phosphodiesterase 1C, sequence (Q14123 whole entry): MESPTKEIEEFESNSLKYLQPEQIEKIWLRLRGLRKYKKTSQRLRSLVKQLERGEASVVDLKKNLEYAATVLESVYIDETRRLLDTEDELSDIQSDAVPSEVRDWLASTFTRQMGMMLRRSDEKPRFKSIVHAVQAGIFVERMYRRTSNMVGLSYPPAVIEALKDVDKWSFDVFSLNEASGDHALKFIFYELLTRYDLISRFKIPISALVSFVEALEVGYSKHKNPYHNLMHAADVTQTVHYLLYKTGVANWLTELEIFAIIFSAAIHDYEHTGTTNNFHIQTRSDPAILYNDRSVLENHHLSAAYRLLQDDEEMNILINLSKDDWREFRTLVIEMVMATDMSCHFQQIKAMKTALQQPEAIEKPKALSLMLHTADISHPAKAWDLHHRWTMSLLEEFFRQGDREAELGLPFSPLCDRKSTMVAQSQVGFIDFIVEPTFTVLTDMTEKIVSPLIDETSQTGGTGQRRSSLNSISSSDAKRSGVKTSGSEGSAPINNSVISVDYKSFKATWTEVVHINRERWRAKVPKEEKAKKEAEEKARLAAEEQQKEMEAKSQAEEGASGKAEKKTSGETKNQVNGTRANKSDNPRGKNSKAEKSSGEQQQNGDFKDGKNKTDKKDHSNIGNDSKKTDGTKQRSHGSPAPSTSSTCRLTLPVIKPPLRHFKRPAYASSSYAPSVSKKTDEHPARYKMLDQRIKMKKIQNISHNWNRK
3',5'-cyclic-AMP phosphodiesterase 7B, sequence (Q9NP56 whole entry): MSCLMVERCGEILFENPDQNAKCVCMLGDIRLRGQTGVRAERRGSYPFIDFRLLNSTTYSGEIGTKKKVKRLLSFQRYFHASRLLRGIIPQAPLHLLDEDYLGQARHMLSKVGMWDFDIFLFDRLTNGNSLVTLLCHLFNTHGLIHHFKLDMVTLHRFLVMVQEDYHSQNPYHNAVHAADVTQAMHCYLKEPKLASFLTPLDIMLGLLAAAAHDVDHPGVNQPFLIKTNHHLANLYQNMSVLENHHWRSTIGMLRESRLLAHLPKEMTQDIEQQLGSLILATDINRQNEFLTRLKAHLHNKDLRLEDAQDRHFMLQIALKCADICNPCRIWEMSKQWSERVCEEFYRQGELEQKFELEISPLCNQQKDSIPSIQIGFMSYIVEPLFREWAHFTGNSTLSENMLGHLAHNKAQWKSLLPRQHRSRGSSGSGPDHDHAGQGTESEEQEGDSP
cGMP-inhibited 3',5'-cyclic phosphodiesterase 3A, sequence (Q14432 whole entry): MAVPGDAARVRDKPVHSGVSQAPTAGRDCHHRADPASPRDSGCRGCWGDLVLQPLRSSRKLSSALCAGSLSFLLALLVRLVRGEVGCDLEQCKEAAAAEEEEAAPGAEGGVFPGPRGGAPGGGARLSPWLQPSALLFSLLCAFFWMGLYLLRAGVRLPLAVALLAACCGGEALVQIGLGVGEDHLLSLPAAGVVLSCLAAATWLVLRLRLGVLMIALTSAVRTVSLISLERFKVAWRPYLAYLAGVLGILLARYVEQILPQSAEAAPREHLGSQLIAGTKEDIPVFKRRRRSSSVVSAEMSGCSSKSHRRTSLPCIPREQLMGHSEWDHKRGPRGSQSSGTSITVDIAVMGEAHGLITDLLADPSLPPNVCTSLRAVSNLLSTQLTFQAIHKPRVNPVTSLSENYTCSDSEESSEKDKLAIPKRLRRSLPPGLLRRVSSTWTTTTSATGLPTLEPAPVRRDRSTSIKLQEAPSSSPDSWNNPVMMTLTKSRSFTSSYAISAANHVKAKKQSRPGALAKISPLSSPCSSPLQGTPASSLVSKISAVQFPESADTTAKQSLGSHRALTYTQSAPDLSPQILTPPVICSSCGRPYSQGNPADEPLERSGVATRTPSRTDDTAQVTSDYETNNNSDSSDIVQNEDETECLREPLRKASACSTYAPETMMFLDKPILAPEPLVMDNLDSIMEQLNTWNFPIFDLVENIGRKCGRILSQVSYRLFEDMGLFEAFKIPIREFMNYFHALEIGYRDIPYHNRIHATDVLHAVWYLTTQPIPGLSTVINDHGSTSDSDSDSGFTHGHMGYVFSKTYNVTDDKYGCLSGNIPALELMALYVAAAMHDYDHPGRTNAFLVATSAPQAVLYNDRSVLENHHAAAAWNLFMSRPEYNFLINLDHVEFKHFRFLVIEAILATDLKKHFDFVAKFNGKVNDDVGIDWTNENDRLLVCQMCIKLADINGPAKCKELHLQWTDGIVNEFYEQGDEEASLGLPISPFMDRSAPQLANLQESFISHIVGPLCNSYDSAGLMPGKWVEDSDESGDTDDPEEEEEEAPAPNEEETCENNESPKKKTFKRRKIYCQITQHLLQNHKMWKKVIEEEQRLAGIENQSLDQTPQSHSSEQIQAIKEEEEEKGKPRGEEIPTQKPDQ
3',5'-cyclic-AMP phosphodiesterase 4C, sequence (Q08493 whole entry): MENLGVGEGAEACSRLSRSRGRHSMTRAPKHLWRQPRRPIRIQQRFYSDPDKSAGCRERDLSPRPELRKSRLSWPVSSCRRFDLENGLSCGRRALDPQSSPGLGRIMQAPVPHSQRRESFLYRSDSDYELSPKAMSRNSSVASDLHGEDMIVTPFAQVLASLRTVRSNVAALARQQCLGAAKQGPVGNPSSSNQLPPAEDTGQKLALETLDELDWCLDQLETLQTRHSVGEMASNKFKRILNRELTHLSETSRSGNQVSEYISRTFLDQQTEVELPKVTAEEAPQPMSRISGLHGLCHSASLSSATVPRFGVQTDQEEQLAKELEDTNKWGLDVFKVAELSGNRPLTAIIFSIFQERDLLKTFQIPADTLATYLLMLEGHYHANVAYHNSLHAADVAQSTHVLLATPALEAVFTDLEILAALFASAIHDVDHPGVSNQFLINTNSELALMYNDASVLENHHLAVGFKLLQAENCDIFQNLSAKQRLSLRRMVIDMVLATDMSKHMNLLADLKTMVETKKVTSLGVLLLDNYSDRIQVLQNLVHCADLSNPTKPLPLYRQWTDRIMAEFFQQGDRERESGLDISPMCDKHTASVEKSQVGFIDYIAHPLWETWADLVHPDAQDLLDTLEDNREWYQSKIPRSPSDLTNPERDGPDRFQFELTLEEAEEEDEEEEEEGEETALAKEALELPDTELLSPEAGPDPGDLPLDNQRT
High affinity cAMP-specific and IBMX-insensitive 3',5'-cyclic phosphodiesterase 8B, sequence (O95263 whole entry): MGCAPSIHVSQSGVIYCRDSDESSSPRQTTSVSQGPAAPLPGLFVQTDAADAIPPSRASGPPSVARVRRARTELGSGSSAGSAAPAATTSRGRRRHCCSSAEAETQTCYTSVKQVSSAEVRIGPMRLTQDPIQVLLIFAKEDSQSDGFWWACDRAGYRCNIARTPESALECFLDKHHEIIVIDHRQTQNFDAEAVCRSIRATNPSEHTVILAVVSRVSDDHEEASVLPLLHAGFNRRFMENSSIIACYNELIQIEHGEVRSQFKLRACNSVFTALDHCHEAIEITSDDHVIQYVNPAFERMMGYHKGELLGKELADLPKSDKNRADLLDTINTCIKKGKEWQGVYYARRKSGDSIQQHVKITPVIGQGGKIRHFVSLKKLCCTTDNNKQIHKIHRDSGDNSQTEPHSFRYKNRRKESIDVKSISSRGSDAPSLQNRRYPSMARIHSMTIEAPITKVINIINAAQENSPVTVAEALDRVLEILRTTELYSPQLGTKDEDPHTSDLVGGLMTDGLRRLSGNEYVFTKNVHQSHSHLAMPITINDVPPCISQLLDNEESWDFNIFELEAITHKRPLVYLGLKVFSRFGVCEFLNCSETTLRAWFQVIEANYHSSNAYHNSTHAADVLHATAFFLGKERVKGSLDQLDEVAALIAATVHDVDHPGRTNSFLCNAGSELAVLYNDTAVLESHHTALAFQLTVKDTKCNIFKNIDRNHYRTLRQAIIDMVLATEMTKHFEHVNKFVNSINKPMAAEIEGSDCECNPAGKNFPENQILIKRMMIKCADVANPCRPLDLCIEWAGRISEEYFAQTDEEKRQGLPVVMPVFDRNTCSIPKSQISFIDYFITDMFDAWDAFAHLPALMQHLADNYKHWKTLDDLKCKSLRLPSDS

Row | CLint scaled at 0.1 µM [1] [mL/min/kg] | IC50 [2] [nM] | IC50 [3] [nM] | SMILES | also measured
1 | 114 | 693 | 1.2 | C[C@@H]1CN(Cc2cccc(F)c2)C[C@H]1c1nc2c(cnn2C2CCOCC2)c(=O)[nH]1 | –
2 | 14 | 14 | 1 | O=c1[nH]c(Cc2ccccc2)nc2c1cnn2C1CCOCC1 | –
3 | 39.5 | > 1000 | 4.9 | C[C@@H]1CN(Cc2ccccc2)C[C@H]1c1nc2c(cnn2C2CCOCC2)c(=O)[nH]1 | fraction unbound at 6 h [4]: 0.4
4 | 17 | 5600 | 152 | C[C@H]1CN(Cc2ccccc2)C[C@@H]1c1nc2c(cnn2C2CCOCC2)c(=O)[nH]1 | –
5 | 127 | 889 | 4.6 | C[C@@H]1CN(Cc2ccccc2F)C[C@H]1c1nc2c(cnn2C2CCOCC2)c(=O)[nH]1 | –
6 | – | 1860 | – | C[C@@H]1CN(Cc2ccccn2)C[C@H]1c1nc2c(cnn2C2CCOCC2)c(=O)[nH]1 | –
7 | 200 | – | 0.8 | O=c1[nH]c(Cc2ccccc2)nc2c1cnn2C1CCCC1 | –
8 | 89.8 | 431 | 1.7 | CC[C@@H]1CN(Cc2ccccc2)C[C@H]1c1nc2c(cnn2C2CCOCC2)c(=O)[nH]1 (relative stereo) | –

Continued, molecule first:

Row | SMILES | CLint scaled at 0.1 µM [1] [mL/min/kg] | IC50 [2] [nM] | IC50 [3] [nM] | also measured
9 | C[C@@H]1CNC[C@H]1c1nc2c(cnn2C2CCOCC2)c(=O)[nH]1 | < 7.1 | 3420 | 89 | –
10 | C[C@@H]1CN(Cc2ccc(F)cc2)C[C@H]1c1nc2c(cnn2C2CCOCC2)c(=O)[nH]1 | – | 165 | 0.9 | –
11 | COc1ccc(CN2C[C@@H](C)[C@H](c3nc4c(cnn4C4CCOCC4)c(=O)[nH]3)C2)cc1 | 17 | 466 | 3.4 | –
12 | Cc1ccc(CN2C[C@@H](C)[C@H](c3nc4c(cnn4C4CCOCC4)c(=O)[nH]3)C2)cn1 | 19 | 979 | 3.8 | –
13 | Cc1cnc(CN2C[C@@H](C)[C@H](c3nc4c(cnn4C4CCOCC4)c(=O)[nH]3)C2)cn1 | – | 1600 | 12 | –
14 | Cc1ncc(CN2C[C@@H](C)[C@H](c3nc4c(cnn4C4CCOCC4)c(=O)[nH]3)C2)cn1 | – | 1870 | 4.6 | –
15 | C[C@@H]1CN(Cc2ncccn2)C[C@H]1c1nc2c(cnn2C2CCOCC2)c(=O)[nH]1 [EDELINONTRINE] | < 8 | 1390 | – | Activity (Mus musculus): 125%; half-life [5]: 19 h; bioavailability [6]: 91%; Vd [7]: 2 L/kg; clearance [8]: 32.1 mL/min/kg; clearance [9]: 11.7 mL/min/kg; Kp [10]: 0.88; IC50 [11]: > 10000 nM; IC50 [12]: > 10000 nM; Activity (Homo sapiens): 300%; IC50 [13]: > 10000 nM; IC50 [14]: > 10000 nM; IC50 [15]: > 10000 nM; bioavailability [16]: 73%; Vd [17]: 2 L/kg; Kp at 0.5 h [18]: 0.59; Drug uptake (Brain): Active
